Active and inactive are the calls of the source. No cut-off for these calls is given here.
Experiments:
[1] = test system: THP-1; assay: Induction of APOE gene expression in human THP1 cells at 10 uM by array plate mRNA assay; assay type: functional
Method in brief: (§1)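 Multiplex quantitative nuclease protection assay (ArrayPlate mRNA) of LXR-regulated genes, run at the same time as housekeeping genes. Compounds were tested at 10 µM alongside a negative control compound. CV% generally below 20%.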

[2] = test system: THP-1; assay: Induction of Cox2 gene expression in human THP1 cells at 10 uM by array plate mRNA assay; assay type: functional; method in brief: as §1
[3] = test system: THP-1; assay: Induction of SCD1 gene expression in human THP1 cells at 10 uM by array plate mRNA assay; assay type: functional; method in brief: as §1
[4] = test system: THP-1; assay: Induction of FASN gene expression in human THP1 cells at 10 uM by array plate mRNA assay; assay type: functional; method in brief: as §1
[5] = test system: THP-1; assay: Induction of ABCG1 gene expression in human THP1 cells at 10 uM by array plate mRNA assay; assay type: functional; method in brief: as §1
[6] = test system: THP-1; assay: Induction of LXRalpha gene expression in human THP1 cells at 10 uM by array plate mRNA assay; assay type: functional; method in brief: as §1
[7] = test system: THP-1; assay: Induction of ACTB gene expression in human THP1 cells at 10 uM by array plate mRNA assay; assay type: functional; method in brief: as §1
[8] = test system: THP-1; assay: Induction of B2M gene expression in human THP1 cells at 10 uM by array plate mRNA assay; assay type: functional; method in brief: as §1
[9] = test system: THP-1; assay: Induction of IL6 gene expression in human THP1 cells at 10 uM by array plate mRNA assay; assay type: functional; method in brief: as §1
[10] = test system: THP-1; assay: Induction of SREBP1c gene expression in human THP1 cells at 10 uM by array plate mRNA assay; assay type: functional; method in brief: as §1
[11] = test system: THP-1; assay: Induction of NR1H2 gene expression in human THP1 cells at 10 uM by array plate mRNA assay; assay type: functional; method in brief: as §1
[12] = test system: THP-1; assay: Induction of TBP gene expression in human THP1 cells at 10 uM using by array plate mRNA assay; assay type: functional; method in brief: as §1
[13] = test system: THP-1; assay: Induction of ABCA1 gene expression in human THP1 cells at 10 uM by array plate mRNA assay; assay type: functional; method in brief: as §1
[14] = test system: THP-1; assay: Induction of HDS11B1 gene expression in human THP1 cells at 10 uM using Array plate mRNA assay; assay type: functional; method in brief: as §1
[15] = biological target: T1, Oxysterols receptor LXR-beta (Homo sapiens) (UniProt P55055); assay: Agonist activity at human LXRbeta by SRC1 cofactor recruitment assay; assay type: functional
T1 sequence (whole entry): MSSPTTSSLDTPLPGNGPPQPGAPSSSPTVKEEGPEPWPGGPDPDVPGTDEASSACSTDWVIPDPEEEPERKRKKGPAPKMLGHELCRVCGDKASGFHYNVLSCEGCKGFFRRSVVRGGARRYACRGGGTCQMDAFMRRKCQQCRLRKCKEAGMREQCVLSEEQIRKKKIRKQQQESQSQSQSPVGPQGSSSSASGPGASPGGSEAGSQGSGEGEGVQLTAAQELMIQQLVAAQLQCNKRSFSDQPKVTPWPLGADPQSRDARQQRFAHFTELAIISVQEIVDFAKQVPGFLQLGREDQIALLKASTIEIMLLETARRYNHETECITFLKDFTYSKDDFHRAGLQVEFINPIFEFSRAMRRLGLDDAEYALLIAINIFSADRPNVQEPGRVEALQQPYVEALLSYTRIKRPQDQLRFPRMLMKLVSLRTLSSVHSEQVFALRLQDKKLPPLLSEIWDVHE
Method in brief: (§2)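 HTRF coactivator recruitment: His-tagged human LBD (LXRα 2 nM or LXRβ 1 nM) incubated with compound, 20 nM biotin-SRC1 peptide, 5 nM streptavidin-allophycocyanin and Eu-anti-His antibody (1 nM for α, 0.5 nM for β). Incubated 1 h at room temperature with shaking. EC50 taken from the 665/615 nm time-resolved fluorescence ratio.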

[16] = biological target: T2, Oxysterols receptor LXR-alpha (Homo sapiens) (UniProt Q13133); assay: Agonist activity at human LXRalpha by SRC1 cofactor recruitment assay; assay type: functional; method in brief: as §2
T2 sequence (whole entry): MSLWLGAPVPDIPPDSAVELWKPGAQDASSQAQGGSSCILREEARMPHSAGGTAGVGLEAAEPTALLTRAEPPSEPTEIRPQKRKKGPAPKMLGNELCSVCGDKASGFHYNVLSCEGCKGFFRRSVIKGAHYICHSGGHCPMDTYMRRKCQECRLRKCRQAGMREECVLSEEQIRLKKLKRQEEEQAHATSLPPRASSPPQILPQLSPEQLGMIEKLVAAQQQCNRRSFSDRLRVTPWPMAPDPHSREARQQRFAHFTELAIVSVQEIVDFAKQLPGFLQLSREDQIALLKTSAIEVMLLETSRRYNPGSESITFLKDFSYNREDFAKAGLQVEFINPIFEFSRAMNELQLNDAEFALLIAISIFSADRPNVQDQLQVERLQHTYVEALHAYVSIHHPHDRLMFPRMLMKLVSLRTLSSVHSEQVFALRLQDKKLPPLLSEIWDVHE

[17] = test system: THP-1; assay: Induction of cholesterol efflux in human THP1 cells; assay type: functional, cell-based
Method in brief: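 THP-1 cells differentiated to macrophages with 200 nM PMA for 30 h. Labelled 18 h with 0.6 µCi [1,2-3H]cholesterol plus 16 µg/mL acLDL and PMA. Treated with compound 6 h in serum-free medium with 2 mg/mL BSA, then 18 h more with 5 µg/mL apoA-I plus compound. Supernatant radioactivity expressed as fold over vehicle. Mean of triplicates, single experiment.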

[18] = test system: HepG2; assay: Induction of lipogenesis in human HepG2 cells after 24 hrs; assay type: functional, cell-based
Method in brief: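 HepG2 cells pretreated with compound or vehicle for 24 h, then given 1 µCi [14C]glycerol for a further 48 h. Cellular triglycerides extracted, resolved by TLC and quantified by phosphorimaging. Reported as fold induction over vehicle. Mean of triplicates, single experiment.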

SMILES	Activity [1]	Activity [2]	Activity [3]	Activity [4]	Activity [5]	Activity [6]	Activity [7]	Activity [8]	Activity [9]	Activity [10]	Activity [11]	Activity [12]	Activity [13]	Activity [14]	Activity [15]	Activity [16]	Activity [17]	Activity [18]
C[C@H](CC[C@@H]1OC1(C)C)[C@H]1CC[C@H]2[C@@H]3CC=C4C[C@@H](O)CC[C@]4(C)[C@H]3CC[C@]12C [24(S),25-EPOXYCHOLESTEROL]	2.61	1.35	1.17	0.89	9.91	3.41	0.9	1.25	0.82	2.05	1.09	0.99	5.59	0.79	–	–	–	–
C[C@@H]1C2Cc3ccc(O)cc3[C@]1(C)CCCN2CCc1ccccc1	3.34	1.2	4.76	1.75	13.56	3.93	0.93	1.05	0.91	4.05	1.16	1.19	4.53	1.43	Active	Active	Active	Active
O=S(=O)(c1ccccc1)N(CC(F)(F)F)c1ccc(C(O)(C(F)(F)F)C(F)(F)F)cc1 [T091317]	4.2	0.93	8.16	2.59	15.05	4.56	0.93	1.17	1.78	4.09	1.17	1.05	5.9	1.26	–	–	–	–
O=C(O)Cc1cccc(OCCCN(Cc2cccc(C(F)(F)F)c2Cl)CC(c2ccccc2)c2ccccc2)c1	4.13	1.2	12.82	3.77	24.92	4.7	0.89	1.18	1.02	5.28	1.22	1.25	10.04	0.8	–	–	–	–
